In ChEMBL document CHEMBL1127851, “Synthesis and biological properties of 5-o-carboranyl-1-(2-deoxy-2-fluoro-beta-D-arabinofuranosyl)uracil” (J Med Chem, 1994):

Assays:
Mus musculus [1] = experiment: Percentage of weight gained or lost in 4th week in normal swiss mice at a dose of 30 mg/kg/day; type: functional
In short: (§1)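 Female Swiss mice, 6 weeks old, 5 per group. Given 30 mg/kg/day ip in sterile DMSO (0.1 mL) once daily for 6 days. DMSO and water controls. Weighed twice weekly for 28 days. Survival recorded at week 4.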

Mus musculus [2] = experiment: Percentage of weight gained or lost in 1 week in normal swiss mice at a dose of 30 mg/kg/day; type: functional; in short: as §1
Mus musculus [3] = experiment: Percentage of weight gained or lost in 2nd week in normal swiss mice at a dose of 30 mg/kg/day; type: functional; in short: as §1
Mus musculus [4] = experiment: Percentage of weight gained or lost in 3rd week in normal swiss mice at a dose of 30 mg/kg/day; type: functional; in short: as §1
Mus musculus [5] = organism: Mus musculus; experiment: Number of animals survived when the compound was tested at a dose of 30 mgkg/day in 5 Swiss mice; type: functional; in short: as §1
PBMC [6] = experiment: Antiviral activity against HIV-1 strain LAI in PBM cells on day 6; type: functional, cell-based; conditions: Homo sapiens, 144 h
In short: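 HIV-1 (strain […] per footnote) in human PBM cells, acutely infected. Compounds from 40 mM DMSO stocks, diluted to test concentrations. EC50 from concentration-response curve by Chou–Talalay median-effect method. Replicate assays, variability under 15%.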

Vero = experiment: Antiviral activity against HSV-1 strain F in Vero cells on day 2; type: functional, cell-based; conditions: Chlorocebus sabaeus, 48 h
In short: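 Plaque reduction assay in Vero cells infected with HSV-1 strain F. […], diluted from 40 mM DMSO stocks. EC50 by Chou–Talalay median-effect analysis of the concentration-response curve. Replicate assays.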

[7] = Compound was tested for inhibitory activity against erythroid (BFU-E) progenitor cells; type: functional, Homo sapiens
In short: (§2)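 Human bone marrow aspirated from healthy donors and heparinized. Mononuclear cells isolated on Ficoll-Hypaque, washed twice in HBSS; viability >98% by trypan blue. Bilayer soft agar or methyl cellulose culture at 0.1–100 μM. After 14 days at 37 °C in 5% CO2, colonies of ≥50 cells counted; % of control. Three donors, each in triplicate.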

PBMC [8] = experiment: Cytotoxic concentration against PBM cells was determined on day 6; type: functional, cell-based; conditions: Homo sapiens, 144 h
In short: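 Cytotoxicity in human PBM, CEM and Vero cells, compounds diluted from 40 mM DMSO stocks. IC50 from the concentration-response curve by Chou–Talalay median-effect method. Replicate assays, variability under 15%.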

CFU-GM = experiment: Compound was tested for inhibitory activity against human myeloid cells (CFU-GM); type: functional, cell-based; in short: as §2

C[S+](C)[O-] [DIMETHYL SULFOXIDE]
Weight gain or loss (Mus musculus [1]): 10%
Weight gain or loss (Mus musculus [2]): -0.9%
Weight gain or loss (Mus musculus [3]): 3%
Weight gain or loss (Mus musculus [4]): 6.3%
No. of animals survived (Mus musculus [5]): 5

Cc1cn([C@H]2C[C@H](N=[N+]=[N-])[C@@H](CO)O2)c(=O)[nH]c1=O [ZIDOVUDINE]
EC50 (PBMC [6]): 4 nM
EC50 (Vero): > 50000 nM
IC50 [7]: 600 nM
IC50 (PBMC [8]): > 100000 nM
IC50 (CFU-GM): 1500 nM
